Measured values taken from ChEMBL document CHEMBL4261588, “Breathing new life into West Nile virus therapeutics; discovery and study of zafirlukast as an NS2B-NS3 protease inhibitor” (Eur J Med Chem, 2018).
Activity calls are given as the source filed them. No cut-off for these calls is given here.

Tests used:
West Nile virus [1] = assay: Inhibition of West Nile virus NS2B-NS3 protease at 60 uM using Mca-KKR-GDap(DNP)AK-NH2 as substrate measured every 30 secs for 20 mins by FRET assay
West Nile virus [2] = assay: Inhibition of West Nile virus NS2B-NS3 protease using Mca-KKR-GDap(DNP)AK-NH2 as substrate measured every 30 secs for 5 mins in presence of Brij35 by FRET assay
How it was run: (§1)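 Aggregation counter-screen run in the FRET protease assay, with inhibition followed across a range of detergent concentrations (0-0.2 %) of CHAPS and of Brij35.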

West Nile virus [3] = assay: Mixed inhibition of West Nile virus NS2B-NS3 protease using Mca-KKR-GDap(DNP)AK-NH2 as substrate measured every 30 secs for 10 mins by Lineweaver-burk plot analysis
[4] = Inhibition of West Nile virus NS2B-NS3 protease using Mca-KKR-GDap(DNP)AK-NH2 as substrate measured every 30 secs for 20 mins by FRET assay
How it was run: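 FRET read-out: protease cleavage of a peptide carrying a fluorophore and a quencher on either side of the cleavage site raises fluorescence in proportion to enzyme activity. IC50 is taken as the inhibitor concentration that lowers enzymatic activity by 50%.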

West Nile virus [5] = assay: Inhibition of West Nile virus NS2B-NS3 protease using Mca-KKR-GDap(DNP)AK-NH2 as substrate measured every 30 secs for 5 mins in presence of CHAPS by FRET assay; how it was run: as §1

inhibition (West Nile virus [1]) | SMILES | other results
64% | Cc1ccccc1S(=O)(=O)NC(=O)c1ccc(Cc2cn(C)c3ccc(NC(=O)OC4CCCC4)cc23)cc1 | 
81% | COc1cc(C(=O)NS(=O)(=O)c2ccccc2)ccc1Cc1cn(C)c2ccc(NC(=O)OC3CCCC3)cc12 | 
 | COc1cc(C(=O)NS(=O)(=O)c2ccccc2C)ccc1Cc1cn(C)c2ccc(NC(=O)OC3CCCC3)cc12 [ZAFIRLUKAST] | inhibition (West Nile virus [2]): Active; inhibition (West Nile virus [3]): Active; IC50 [4]: 32 µM; inhibition (West Nile virus [5]): Active
12% | COC(=O)c1ccc(Cc2cn(C)c3ccc(NC(=O)OC4CCCC4)cc23)c(OC)c1 | 
12% | CCOC(=O)Nc1ccc2c(c1)c(Cc1ccc(C(=O)NS(=O)(=O)c3ccccc3C)cc1OC)cn2C | 
79% | COc1cc(C(=O)NS(=O)(=O)c2ccccc2C)ccc1Cn1ccc2cc(NC(=O)OC3CCCC3)ccc21 | 
92% | COc1cc(C(=O)NS(=O)(=O)c2ccccc2C)ccc1Cc1cn(C)c2ccc(NC(=O)Oc3ccccc3)cc12 | IC50 [4]: 22 µM
5% | COC(=O)c1ccc(Cn2ccc3cc(NC(=O)OC4CCCC4)ccc32)c(OC)c1 | 
4% | Cc1ccccc1S(=O)(=O)NC(=O)c1ccc(NC(=O)OC2CCCC2)cc1 | 
5% | COc1cc(C(=O)NCc2ccccc2)ccc1Cc1cn(C)c2ccc(NC(=O)OC3CCCC3)cc12 | 
6% | Cn1ccc2cc(NC(=O)OC3CCCC3)ccc21 | 
33% | COc1cc(C(=O)NS(=O)(=O)c2ccccc2C)ccc1Cc1cn(C)c2ccc(NC(=O)CC3CCCC3)cc12 | 
30% | COc1cc(C(=O)NS(=O)(=O)c2ccccc2C)ccc1Cc1cccc(NC(=O)OC2CCCC2)c1 | 
